Assay results published in ChEMBL document CHEMBL3351385, “Synthesis and preliminary mechanistic evaluation of 5-(p-tolyl)-1-(quinolin-2-yl)pyrazole-3-carboxylic acid amides with potent antiproliferative activity on human cancer cell lines” (Eur J Med Chem, 2014).

Experiments:
MCF7 = assay: Cytotoxicity against human MCF7 cells after 72 hrs by SRB assay; format: functional, cell-based; details: MCF7, 72 h
How it was run: (§1)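 Cells kept in DMEM with 10% FCS and penicillin/streptomycin at 37°C, 5% CO2. 2000–3000 cells/well were seeded, and medium was refreshed the next day. DMSO solutions were added over 2.5–40 µM with matched DMSO-only controls for 72 h. Cells were then TCA-fixed, stained with 0.4% SRB in 1% acetic acid, solubilized in 10 mM Tris pH 8 and read at 515 nm. Data were normalized to DMSO wells and expressed as mean ±SD.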

[1] = target: Tyrosine-protein kinase ZAP-70 (Homo sapiens) (UniProt P43403); assay: Inhibition of ZAP70 (unknown origin) assessed as remaining enzyme activity at 10 uM by radioactive [33P]-ATP filter binding assay
[2] = target: Serine/threonine-protein kinase pim-2 (Homo sapiens) (UniProt Q9P1W9); assay: Inhibition of PIM2 (unknown origin) assessed as remaining enzyme activity at 10 uM by radioactive [33P]-ATP filter binding assay
[3] = Cytotoxicity against human HuH7 cells after 72 hrs by SRB assay; format: functional, cell-based; details: Huh-7, 72 h; how it was run: as §1
[4] = target: Ephrin type-B receptor 2 (Homo sapiens) (UniProt P29323); assay: Inhibition of EPHB2 (unknown origin) assessed as remaining enzyme activity at 10 uM by radioactive [33P]-ATP filter binding assay
How it was run: (§2)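 A single 10 µM concentration was tested across a 140-kinase panel. Activity was measured by a radioactive 33P-ATP filter-binding assay run at the International Center for Kinase Profiling, University of Dundee.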

[5] = target: Serine/threonine-protein kinase WNK1 (Homo sapiens) (UniProt Q9H4A3); assay: Inhibition of WNK1 (unknown origin) assessed as remaining enzyme activity at 10 uM by radioactive [33P]-ATP filter binding assay
[6] = target: Mitogen-activated protein kinase 14 (Homo sapiens) (UniProt Q16539); assay: Inhibition of p38alpha (unknown origin) assessed as remaining enzyme activity at 10 uM by radioactive [33P]-ATP filter binding assay
[7] = target: Serine/threonine-protein kinase PINK1, mitochondrial (Homo sapiens) (UniProt Q9BXM7); assay: Inhibition of PINK (unknown origin) assessed as remaining enzyme activity at 10 uM by radioactive [33P]-ATP filter binding assay
[8] = target: Eukaryotic translation initiation factor 2-alpha kinase 3 (Homo sapiens) (UniProt Q9NZJ5); assay: Inhibition of EIF2AK3 (unknown origin) assessed as remaining enzyme activity at 10 uM by radioactive [33P]-ATP filter binding assay; how it was run: as §2
[9] = target: Calcium/calmodulin-dependent protein kinase type 1 (Homo sapiens) (UniProt Q14012); assay: Inhibition of CAMK1 (unknown origin) assessed as remaining enzyme activity at 10 uM by radioactive [33P]-ATP filter binding assay; how it was run: as §2
[10] = target: MAP kinase-interacting serine/threonine-protein kinase 1 (Homo sapiens) (UniProt Q9BUB5); assay: Inhibition of MNK1 (unknown origin) assessed as remaining enzyme activity at 10 uM by radioactive [33P]-ATP filter binding assay
[11] = target: Serine/threonine-protein kinase pim-1 (Homo sapiens) (UniProt P11309); assay: Inhibition of PIM1 (unknown origin) assessed as remaining enzyme activity at 10 uM by radioactive [33P]-ATP filter binding assay
[12] = target: Serine/threonine-protein kinase Nek6 (Homo sapiens) (UniProt Q9HC98); assay: Inhibition of NEK6 (unknown origin) assessed as remaining enzyme activity at 10 uM by radioactive [33P]-ATP filter binding assay
[13] = target: Dual specificity tyrosine-phosphorylation-regulated kinase 1A (Homo sapiens) (UniProt Q13627); assay: Inhibition of DYRK1A (unknown origin) assessed as remaining enzyme activity at 10 uM by radioactive [33P]-ATP filter binding assay; how it was run: as §2
[14] = target: Homeodomain-interacting protein kinase 2 (Homo sapiens) (UniProt Q9H2X6); assay: Inhibition of HIPK2 (unknown origin) assessed as remaining enzyme activity at 10 uM by radioactive [33P]-ATP filter binding assay
[15] = target: Discoidin domain-containing receptor 2 (Homo sapiens) (UniProt Q16832); assay: Inhibition of DDR2 (unknown origin) assessed as remaining enzyme activity at 10 uM by radioactive [33P]-ATP filter binding assay; how it was run: as §2
[16] = target: Misshapen-like kinase 1 (Homo sapiens) (UniProt Q8N4C8); assay: Inhibition of MINK1 (unknown origin) assessed as remaining enzyme activity at 10 uM by radioactive [33P]-ATP filter binding assay
[17] = target: Mitogen-activated protein kinase 1 (Homo sapiens) (UniProt P28482); assay: Inhibition of ERK2 (unknown origin) assessed as remaining enzyme activity at 10 uM by radioactive [33P]-ATP filter binding assay; how it was run: as §2
[18] = target: Homeodomain-interacting protein kinase 1 (Homo sapiens) (UniProt Q86Z02); assay: Inhibition of HIPK1 (unknown origin) assessed as remaining enzyme activity at 10 uM by radioactive [33P]-ATP filter binding assay
[19] = target: Serine/threonine-protein kinase SIK2 (Homo sapiens) (UniProt Q9H0K1); assay: Inhibition of SIK2 (unknown origin) assessed as remaining enzyme activity at 10 uM by radioactive [33P]-ATP filter binding assay
[20] = Induction of cell cycle arrest in human HuH7 cells assessed as accumulation at G2/M phase at cytotoxic IC50 level after 48 hrs by propidium iodide staining based FACS method; format: functional, Huh-7
How it was run: (§3)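 Huh7 cells were seeded at 150,000–300,000 per 100-mm dish and left 24 h. […] Cells were stained with a propidium iodide-containing cell cycle reagent, and subG1, G0/G1, S and G2/M fractions were scored by flow cytometry.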

[21] = target: Serine/threonine-protein kinase Chk1 (Homo sapiens) (UniProt O14757); assay: Inhibition of CHK1 (unknown origin) assessed as remaining enzyme activity at 10 uM by radioactive [33P]-ATP filter binding assay; how it was run: as §2
[22] = Induction of cell cycle arrest in human HuH7 cells assessed as accumulation at G0/G1 phase at cytotoxic IC50 level after 48 hrs by propidium iodide staining based FACS method; format: functional, Huh-7; how it was run: as §3
[23] = target: MAP kinase-activated protein kinase 3 (Homo sapiens) (UniProt Q16644); assay: Inhibition of MAPKAPK3 (unknown origin) assessed as remaining enzyme activity at 10 uM by radioactive [33P]-ATP filter binding assay
[24] = target: Serine/threonine-protein kinase PAK 5 (Homo sapiens) (UniProt Q9P286); assay: Inhibition of PAK5 (unknown origin) assessed as remaining enzyme activity at 10 uM by radioactive [33P]-ATP filter binding assay
[25] = target: Ephrin type-B receptor 4 (Homo sapiens) (UniProt P54760); assay: Inhibition of EPHB4 (unknown origin) assessed as remaining enzyme activity at 10 uM by radioactive [33P]-ATP filter binding assay; how it was run: as §2
[26] = target: Rho-associated protein kinase 2 (Homo sapiens) (UniProt O75116); assay: Inhibition of ROCK2 (unknown origin) assessed as remaining enzyme activity at 10 uM by radioactive [33P]-ATP filter binding assay
[27] = target: Tau-tubulin kinase 1 (Homo sapiens) (UniProt Q5TCY1); assay: Inhibition of TTBK1 (unknown origin) assessed as remaining enzyme activity at 10 uM by radioactive [33P]-ATP filter binding assay
Sequence of Tau-tubulin kinase 1 (Homo sapiens) (Q5TCY1 whole entry): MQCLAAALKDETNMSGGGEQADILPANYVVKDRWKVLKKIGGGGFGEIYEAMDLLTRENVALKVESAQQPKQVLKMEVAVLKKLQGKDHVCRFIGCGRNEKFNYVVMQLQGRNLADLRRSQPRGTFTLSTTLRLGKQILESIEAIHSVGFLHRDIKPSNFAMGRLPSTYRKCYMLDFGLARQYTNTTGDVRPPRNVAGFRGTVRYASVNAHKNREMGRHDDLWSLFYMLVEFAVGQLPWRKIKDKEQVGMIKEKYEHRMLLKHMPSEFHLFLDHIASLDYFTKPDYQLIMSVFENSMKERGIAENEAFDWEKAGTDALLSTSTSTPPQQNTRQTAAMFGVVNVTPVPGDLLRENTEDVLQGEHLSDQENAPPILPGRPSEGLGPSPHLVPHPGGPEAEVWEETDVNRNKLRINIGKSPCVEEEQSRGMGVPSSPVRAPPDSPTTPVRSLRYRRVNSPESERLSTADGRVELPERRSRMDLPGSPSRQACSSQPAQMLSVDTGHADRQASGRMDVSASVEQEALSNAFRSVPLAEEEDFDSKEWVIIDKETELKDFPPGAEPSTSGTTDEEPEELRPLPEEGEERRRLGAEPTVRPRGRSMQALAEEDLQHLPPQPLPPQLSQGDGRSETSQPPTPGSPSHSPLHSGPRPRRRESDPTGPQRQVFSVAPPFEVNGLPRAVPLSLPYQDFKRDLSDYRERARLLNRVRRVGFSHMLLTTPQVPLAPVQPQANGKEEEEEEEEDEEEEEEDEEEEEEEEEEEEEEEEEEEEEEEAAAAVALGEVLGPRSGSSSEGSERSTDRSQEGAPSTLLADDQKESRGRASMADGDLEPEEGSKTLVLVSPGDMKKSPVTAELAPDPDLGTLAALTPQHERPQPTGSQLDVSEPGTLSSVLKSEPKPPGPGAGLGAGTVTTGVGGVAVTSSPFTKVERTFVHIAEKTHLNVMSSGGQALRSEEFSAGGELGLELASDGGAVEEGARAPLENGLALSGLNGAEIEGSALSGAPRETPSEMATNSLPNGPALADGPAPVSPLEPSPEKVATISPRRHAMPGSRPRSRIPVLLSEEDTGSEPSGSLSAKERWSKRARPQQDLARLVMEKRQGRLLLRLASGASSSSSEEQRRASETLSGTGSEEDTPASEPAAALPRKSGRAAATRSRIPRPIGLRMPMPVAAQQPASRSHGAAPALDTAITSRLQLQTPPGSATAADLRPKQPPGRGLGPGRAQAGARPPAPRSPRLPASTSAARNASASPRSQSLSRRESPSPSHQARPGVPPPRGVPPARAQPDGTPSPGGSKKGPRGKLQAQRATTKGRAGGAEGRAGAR

Sequence of Homeodomain-interacting protein kinase 1 (Homo sapiens) (Q86Z02 whole entry, looked up): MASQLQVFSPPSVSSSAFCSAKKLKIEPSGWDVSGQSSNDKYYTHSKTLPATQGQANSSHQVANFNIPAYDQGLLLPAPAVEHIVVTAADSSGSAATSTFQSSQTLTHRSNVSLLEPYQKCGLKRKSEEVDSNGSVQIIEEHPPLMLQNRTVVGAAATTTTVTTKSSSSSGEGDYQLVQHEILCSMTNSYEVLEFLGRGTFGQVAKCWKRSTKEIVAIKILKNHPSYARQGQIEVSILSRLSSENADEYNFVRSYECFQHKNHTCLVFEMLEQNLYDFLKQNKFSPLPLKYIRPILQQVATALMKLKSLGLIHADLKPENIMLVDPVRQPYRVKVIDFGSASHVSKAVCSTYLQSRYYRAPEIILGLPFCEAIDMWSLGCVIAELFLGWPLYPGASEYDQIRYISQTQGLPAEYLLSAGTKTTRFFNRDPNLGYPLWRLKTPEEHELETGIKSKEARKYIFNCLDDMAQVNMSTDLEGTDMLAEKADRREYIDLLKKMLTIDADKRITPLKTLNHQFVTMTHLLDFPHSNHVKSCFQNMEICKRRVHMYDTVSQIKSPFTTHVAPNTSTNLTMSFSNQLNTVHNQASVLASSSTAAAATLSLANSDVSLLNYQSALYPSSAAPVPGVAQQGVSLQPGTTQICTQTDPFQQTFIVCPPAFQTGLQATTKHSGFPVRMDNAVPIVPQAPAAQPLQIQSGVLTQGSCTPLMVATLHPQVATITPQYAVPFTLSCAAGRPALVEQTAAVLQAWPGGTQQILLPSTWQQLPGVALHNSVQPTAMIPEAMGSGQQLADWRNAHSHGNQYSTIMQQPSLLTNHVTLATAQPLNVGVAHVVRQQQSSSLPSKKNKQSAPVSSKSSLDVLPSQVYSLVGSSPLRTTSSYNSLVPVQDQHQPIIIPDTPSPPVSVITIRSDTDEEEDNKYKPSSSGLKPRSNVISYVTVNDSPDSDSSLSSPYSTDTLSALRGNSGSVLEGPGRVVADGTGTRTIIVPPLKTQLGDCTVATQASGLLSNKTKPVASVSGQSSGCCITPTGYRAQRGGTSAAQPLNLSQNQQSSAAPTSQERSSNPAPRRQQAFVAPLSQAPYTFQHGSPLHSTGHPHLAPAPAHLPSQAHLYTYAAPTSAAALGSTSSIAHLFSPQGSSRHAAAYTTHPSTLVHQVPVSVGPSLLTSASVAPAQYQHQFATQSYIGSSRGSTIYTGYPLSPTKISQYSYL
Sequence of Discoidin domain-containing receptor 2 (Homo sapiens) (Q16832 whole entry, the tested form may be a part): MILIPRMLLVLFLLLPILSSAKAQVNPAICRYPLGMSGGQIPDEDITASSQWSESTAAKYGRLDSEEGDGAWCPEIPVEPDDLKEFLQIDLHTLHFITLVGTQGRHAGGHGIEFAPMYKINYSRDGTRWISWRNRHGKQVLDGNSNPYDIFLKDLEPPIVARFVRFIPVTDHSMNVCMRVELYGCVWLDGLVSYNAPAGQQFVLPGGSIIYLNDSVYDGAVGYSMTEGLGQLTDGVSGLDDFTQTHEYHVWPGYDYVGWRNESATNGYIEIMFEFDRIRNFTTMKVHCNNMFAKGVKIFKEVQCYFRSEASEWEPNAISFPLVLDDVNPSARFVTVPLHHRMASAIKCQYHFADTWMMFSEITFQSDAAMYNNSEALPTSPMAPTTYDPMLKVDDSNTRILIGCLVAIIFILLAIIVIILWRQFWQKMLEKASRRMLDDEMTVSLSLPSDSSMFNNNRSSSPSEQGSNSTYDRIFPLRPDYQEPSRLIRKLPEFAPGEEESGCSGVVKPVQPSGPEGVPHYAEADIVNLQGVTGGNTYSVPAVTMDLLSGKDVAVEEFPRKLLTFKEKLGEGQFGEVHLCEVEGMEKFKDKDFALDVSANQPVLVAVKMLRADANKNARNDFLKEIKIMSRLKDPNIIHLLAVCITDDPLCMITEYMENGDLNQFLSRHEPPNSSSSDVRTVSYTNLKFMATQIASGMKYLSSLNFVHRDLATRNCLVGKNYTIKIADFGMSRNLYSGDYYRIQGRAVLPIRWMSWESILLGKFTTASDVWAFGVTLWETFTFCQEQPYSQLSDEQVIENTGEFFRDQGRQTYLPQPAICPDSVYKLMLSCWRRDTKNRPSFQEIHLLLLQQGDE
Sequence of Calcium/calmodulin-dependent protein kinase type 1 (Homo sapiens) (Q14012 whole entry, looked up): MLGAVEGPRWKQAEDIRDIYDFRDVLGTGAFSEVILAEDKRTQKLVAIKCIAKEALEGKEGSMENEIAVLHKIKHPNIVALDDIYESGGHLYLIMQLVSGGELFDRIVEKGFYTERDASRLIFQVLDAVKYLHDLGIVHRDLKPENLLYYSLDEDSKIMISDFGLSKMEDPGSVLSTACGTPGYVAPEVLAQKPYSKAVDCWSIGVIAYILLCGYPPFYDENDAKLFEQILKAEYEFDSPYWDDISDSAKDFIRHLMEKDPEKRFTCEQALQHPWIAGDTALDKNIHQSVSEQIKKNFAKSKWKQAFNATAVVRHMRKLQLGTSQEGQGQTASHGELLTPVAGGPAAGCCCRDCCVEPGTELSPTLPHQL
Sequence of Tyrosine-protein kinase ZAP-70 (Homo sapiens) (P43403 whole entry): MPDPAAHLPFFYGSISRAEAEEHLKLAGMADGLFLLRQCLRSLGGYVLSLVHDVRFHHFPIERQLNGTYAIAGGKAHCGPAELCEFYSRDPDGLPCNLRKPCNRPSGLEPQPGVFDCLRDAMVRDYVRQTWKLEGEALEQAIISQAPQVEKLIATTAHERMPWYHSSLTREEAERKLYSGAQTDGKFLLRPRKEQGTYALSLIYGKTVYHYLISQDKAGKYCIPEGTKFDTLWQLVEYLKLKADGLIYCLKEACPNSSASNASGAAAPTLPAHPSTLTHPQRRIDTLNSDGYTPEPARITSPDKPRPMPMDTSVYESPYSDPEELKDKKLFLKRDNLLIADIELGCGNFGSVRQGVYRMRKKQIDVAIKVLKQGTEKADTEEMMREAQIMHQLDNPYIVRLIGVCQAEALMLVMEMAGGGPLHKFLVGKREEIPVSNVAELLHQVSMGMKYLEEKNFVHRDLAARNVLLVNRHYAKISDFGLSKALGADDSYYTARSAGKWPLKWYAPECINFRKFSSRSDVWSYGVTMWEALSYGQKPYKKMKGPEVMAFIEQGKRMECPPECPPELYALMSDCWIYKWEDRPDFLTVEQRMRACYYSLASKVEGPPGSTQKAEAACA
Sequence of Serine/threonine-protein kinase Chk1 (Homo sapiens) (O14757 whole entry): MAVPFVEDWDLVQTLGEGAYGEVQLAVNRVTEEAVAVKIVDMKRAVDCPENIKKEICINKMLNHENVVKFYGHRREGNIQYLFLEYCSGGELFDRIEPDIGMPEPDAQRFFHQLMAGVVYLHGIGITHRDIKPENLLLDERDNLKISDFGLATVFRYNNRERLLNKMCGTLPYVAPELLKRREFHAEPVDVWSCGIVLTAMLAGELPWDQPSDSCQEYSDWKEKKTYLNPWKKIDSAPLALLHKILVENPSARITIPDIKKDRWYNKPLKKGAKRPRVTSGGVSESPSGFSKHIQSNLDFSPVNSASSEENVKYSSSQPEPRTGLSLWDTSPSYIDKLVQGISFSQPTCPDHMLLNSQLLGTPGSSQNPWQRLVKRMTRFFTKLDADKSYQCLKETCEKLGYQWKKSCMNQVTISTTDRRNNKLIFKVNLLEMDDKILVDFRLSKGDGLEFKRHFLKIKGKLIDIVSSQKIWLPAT

**Q.** Which IC50 (MCF7) does the source give for `Cc1ccc(-c2cc(C(=O)Nc3ccnc(Cl)c3)nn2-c2ccc3ccccc3n2)cc1` here?
**A.** 3300 nM

**Q.** And the Activity [1]?
**A.** 115%

**Q.** What about the Activity [2] of the same compound?
**A.** 114%

**Q.** And the IC50 [3]?
**A.** 1600 nM

**Q.** And the Activity [4]?
**A.** 114%

**Q.** What about the Activity [5] of the same compound?
**A.** 106%

**Q.** And the Activity [6]?
**A.** 95%

**Q.** What about the Activity [7] of the same compound?
**A.** 114%

**Q.** What about the Activity [8] of the same compound?
**A.** 96%

**Q.** What about the Activity [9] of the same compound?
**A.** 113%

**Q.** And the Activity [10]?
**A.** 104%

**Q.** And the Activity [11]?
**A.** 118%

**Q.** What about the Activity [12] of the same compound?
**A.** 116%

**Q.** And the Activity [13]?
**A.** 68%

**Q.** And the Activity [14]?
**A.** 124%

**Q.** What about the Activity [15] of the same compound?
**A.** 113%

**Q.** And the Activity [16]?
**A.** 114%

**Q.** What about the Activity [17] of the same compound?
**A.** 115%

**Q.** And the Activity [18]?
**A.** 98%

**Q.** And the Activity [19]?
**A.** 106%

**Q.** What about the Activity [20] of the same compound?
**A.** 27.8%

**Q.** What about the Activity [21] of the same compound?
**A.** 85%

**Q.** And the Activity [22]?
**A.** 40.1%

**Q.** And the Activity [23]?
**A.** 94%

**Q.** And the Activity [24]?
**A.** 97%

**Q.** And the Activity [25]?
**A.** 125%

**Q.** What about the Activity [26] of the same compound?
**A.** 85%

**Q.** What about the Activity [27] of the same compound?
**A.** 104%
